Data set [1] addresses Human immunodeficiency virus type 1 reverse transcriptase (Human immunodeficiency virus 1, UniProt Q72547, L100I). As to the kind of experiment: Inhibition of HIV1 reverse transcriptase L100I mutant by RNA-dependent DNA polymerase activity assay.
In data set [2] the test system is Human immunodeficiency virus 1. The data set is described as follows: Antiviral activity against HIV1 3B infected in human MT4 cells assessed inhibition of viral-induced cytopathic effect after 5 days. In kind it is functional, organism-based. Particulars: Human immunodeficiency virus 1, 3B, MT4, 120 h. The method in brief: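 MT-4 cells infected with HIV-1 IIIB at about 100 times the CCID50 per mL of suspension, then mixed 1:1 with serial compound dilutions and incubated at 37 °C for five days. Viable cell number was then determined.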

Data set [3] deals with Human immunodeficiency virus type 1 reverse transcriptase (Human immunodeficiency virus 1, UniProt Q72547, K103N). As to the kind of experiment: Inhibition of HIV1 reverse transcriptase K103N mutant by RNA-dependent DNA polymerase activity assay.
A short description of data set [4]: Selectivity index, ratio of CC50 for human MT4 cells to EC50 for HIV1 3B. In kind it is toxicity, cell-based. Particulars: read-out: Ratio CC50/EC50.
Data set [5] addresses Human immunodeficiency virus type 1 reverse transcriptase (Human immunodeficiency virus 1, UniProt Q72547, Y181I). The data set is described as follows: Inhibition of HIV1 reverse transcriptase Y181I mutant by RNA-dependent DNA polymerase activity assay.
Data set [6] in a line: Cytotoxicity in human MT4 cells assessed as reduction in cell viability. The format is cell-based.
Data set [7] deals with Human immunodeficiency virus type 1 reverse transcriptase (Human immunodeficiency virus 1, UniProt Q72547). The data set is described as follows: Inhibition of RNA-dependent DNA polymerase activity of HIV1 reverse transcriptase using poly(rA)/pligo(dT) template.

The structures appear in SMILES notation. Bounds are passed on as bounds.

Consider `Cc1cc(C)cc(S(=O)(=O)n2c(=O)[nH]c3ccc(Cl)cc32)c1`, for which the results for the IC50 in data set [1], in data set [3] and in data set [5] were 9 nM, 400 nM and above 40000 nM, respectively. Moreover, in data set [2], the EC50 turned out to be 2.2 nM. In addition, the selectivity ratio in data set [4] came out at 17800.

Take `Cc1cccc(S(=O)(=O)n2c(=O)[nH]c3ccc(Cl)cc32)c1`: the IC50 in data set [1] is 70 nM; in data set [3], 10000 nM; in data set [5], above 40000 nM; in data set [7] it was 21 nM. In data set [2], this molecule yielded an EC50 of 15.1 nM. In data set [6], the CC50 was above 308000 nM. Further, the selectivity ratio in data set [4] was above 20500.

`Cc1ccc(S(=O)(=O)n2c(=O)[nH]c3ccc(Cl)cc32)cc1` showed an EC50 in data set [2] of 46 nM. Besides, in data set [6], the CC50 was determined as 134000 nM. The selectivity ratio in data set [4] was found to be 2900. The IC50 in data set [7] was 149 nM.

Take `O=c1[nH]c2ccc(Cl)cc2n1S(=O)(=O)c1cccc(OC(F)(F)F)c1`: in data set [2], the EC50 stood at 3660 nM. In data set [6], the CC50 is above 128000 nM. Besides, the selectivity ratio in data set [4] was above 35. This molecule yielded an IC50 in data set [7] of 305 nM.

As to `Cc1cc(C)cc(S(=O)(=O)n2c(=O)[nH]c3ccc(Cl)nc32)c1`, the IC50 in data set [1] was 70 nM; in data set [3] it was 2800 nM; in data set [5], 27000 nM; in data set [7], 20 nM. For the same molecule, the EC50 in data set [2] was 26 nM. Also, in data set [6], the CC50 was above 272000 nM. Moreover, the selectivity ratio in data set [4] was above 10500.

On to `Cc1ccc(S(=O)(=O)n2c(=O)[nH]c3ccc(Cl)cc32)c(C)c1`, for which the midpoint of the response in data set [2], the EC50, lay at 120 nM. Moreover, the CC50 in data set [6] was 39300 nM. Moreover, the selectivity ratio in data set [4] worked out at 327. This molecule showed a half-maximal inhibitory concentration (IC50) in data set [7] of 630 nM.

`Cc1ccc(C)c(S(=O)(=O)n2c(=O)[nH]c3ccc(Cl)cc32)c1`: the IC50 in data set [1] was 380 nM; in data set [3] it was above 40000 nM; in data set [5], above 40000 nM; in data set [7], 49 nM. In addition, the EC50 in data set [2] amounted to 9.7 nM. For the same molecule, in data set [6], the CC50 was above 371000 nM. In addition, in data set [4], the selectivity ratio is above 37100.

As to `Cc1ccc(S(=O)(=O)n2c(=O)[nH]c3ccc(Cl)cc32)cc1C`, the IC50 is 30 nM in data set [1], 2610 nM in data set [3], above 40000 nM in data set [5] and 4 nM in data set [7]. Moreover, the EC50 in data set [2] is 6 nM. Besides, in data set [6], the CC50 is above 371000 nM. In addition, the selectivity ratio in data set [4] is above 61900.

Take `COc1cccc(S(=O)(=O)n2c(=O)[nH]c3ccc(Cl)cc32)c1`: the IC50 in data set [1] was 330 nM; in data set [3], 10900 nM; in data set [5] it was above 40000 nM; in data set [7], 52 nM. The molecule further returned an EC50 in data set [2] of 35 nM. For the same molecule, the CC50 in data set [6] is above 369000 nM. In addition, the selectivity ratio in data set [4] was above 10500.

Turning to `Cc1cc(C)c(C)c(S(=O)(=O)n2c(=O)[nH]c3ccc(Cl)cc32)c1C`, the IC50 in data set [1] was 180 nM; in data set [3], above 40000 nM; in data set [5], above 40000 nM; in data set [7] it was 40 nM. Moreover, the EC50 in data set [2] was determined as 63 nM. Besides, the CC50 in data set [6] was at least 343000 nM. Besides, the selectivity ratio in data set [4] was above 5410.

For the molecule `O=c1[nH]c2ccc(Cl)cc2n1S(=O)(=O)c1cc(C(F)(F)F)cc(C(F)(F)F)c1`, the EC50 in data set [2] amounted to 310 nM. Besides, the CC50 in data set [6] amounted to 32300 nM. Also, the selectivity ratio in data set [4] came to 104. This molecule had an IC50 in data set [7] of 310 nM.

Take `Cc1ccccc1S(=O)(=O)n1c(=O)[nH]c2ccc(Cl)cc21`: in data set [2], the EC50 was 1920 nM. Further, the CC50 in data set [6] is above 387000 nM. Also, the selectivity ratio in data set [4] was above 201. In addition, the IC50 in data set [7] worked out at 269 nM.

Turning to `Cc1c(C)c(C)c(S(=O)(=O)n2c(=O)[nH]c3ccc(Cl)cc32)c(C)c1C`, the IC50 in data set [1] is 80 nM; in data set [3], 6700 nM; in data set [5], above 40000 nM; in data set [7], 47 nM. The EC50 in data set [2] worked out at 129 nM. In addition, the CC50 in data set [6] is 236000 nM. The selectivity ratio in data set [4] is 1830.

As to `Cc1cc(C)c(S(=O)(=O)n2c(=O)[nH]c3ccc(Cl)cc32)c(C)c1`, the IC50 in data set [1] is 10 nM; in data set [3], above 40000 nM; in data set [5], above 40000 nM; in data set [7], 1.2 nM. In data set [2], this molecule had an EC50 of 1000 nM. In data set [6], the CC50 is above 356000 nM. Also, the selectivity ratio in data set [4] was above 355.

The molecule `O=c1[nH]c2ccc(Cl)cc2n1S(=O)(=O)c1cccc(C(F)(F)F)c1` had an EC50 in data set [2] of 500 nM. For the same molecule, the CC50 in data set [6] is above 332000 nM. In data set [4], the selectivity ratio is above 664. Moreover, the IC50 in data set [7] turned out to be 1720 nM.

Consider `O=C1Nc2ccc(Cl)cc2[C@@](C#CC2CC2)(C(F)(F)F)O1` [EFAVIRENZ], for which the CC50 in data set [6] is above 6000 nM.

On to `Cc1ccnc2c1NC(=O)c1cccnc1N2C1CC1` [NEVIRAPINE], for which the CC50 in data set [6] was above 15000 nM.

Values taken from ChEMBL document CHEMBL1156899, “Novel 1,3-dihydro-benzimidazol-2-ones and their analogues as potent non-nucleoside HIV-1 reverse transcriptase inhibitors” (Bioorg Med Chem, 2010).
